# A selection: hits, their analogues and other compounds. The true share with any hit is near 4.8%.
# T cruzi inh: inhibitors of intracellular T. cruzi growth, primary screen, luminescence, NIH3T3 host cells. AID 1885, 2009. inhibition, % (concentration not given with the values). T. cruzi beta-gal in NIH3T3, 90 h. hit rate 1.4% among 300,000;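 active means mean inhibition across valid replicates above about 55%, limit read from the data; inconclusive means mean below that limit but half or more replicates reach it; inactive means mean below it, under half of replicates reach it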;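 further: signal also drops with host cell toxicity which is not excluded here; 0% = plate median of DMSO wells and 100% = zero luminescence signal; higher percent means less beta-gal luminescence so fewer parasites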
#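 Material: NIH/3T3 host cells with β-galactosidase reporter T. cruzi; Input: 5,000 host fibroblasts per well; Medium: DMEM, 2% fetal bovine serum; Compound: 50 nL DMSO compound solution per well; Schedule: 3 h host attachment, then at least 90 h co-culture; Detection: luminescent β-galactosidase signal after 60 min lysis.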
# Jurkat NFkB inh: inhibitors of induced NF-kB luciferase reporter, primary screen, TCR NF-kB activation inhibitor project, cell-based, luminescence, uHTS; inhibition, % at 4 µM; hit rate 0.53% among 330,000; Jurkat, PMA/ionomycin-induced NF-kB luciferase reporter; in the data active means inhibition above about 50%
# HSF1 inhib: HSF1 inhibitors in luciferase reporter cells, primary screen, cell-based, NIH3T3, luminescence. activity change, negative = inhibition, % at 7.5 µM (by protocol). hit rate 0.77% among 300,000. NIH3T3-HGL HSE-luciferase, MG132-induced, luminescence 8 h; stronger effect = lower value;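 active means more than half of replicate wells show activity change below -50%, luminescence cut by over half; inconclusive means some wells, but at most half, below -50%; inactive means no replicate well below -50%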;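 further: luciferase reports HSF-1 transcriptional activity via heat shock element; 0% = median of DMSO wells and -100% = zero luminescence signal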
# 697 NFkB inh: inhibitors of PMA/ionomycin-induced NF-kB reporter, 697 cells, primary screen, B-cell NF-kB inhibitor project, cell-based, luminescence, uHTS. 697 B-cell NF-kB luciferase reporter, 16 h. inhibition, % at 4 µM. hit rate 0.33% among 330,000. AID 435022, 2010; in the data active means inhibition above about 35%
# HSF-1 act: HSF-1 activators, primary screen, NIH3T3-HGL cells, MG132 stress, luminescence, single point. NIH3T3-HGL HSF-1 luciferase reporter, 8 h; 100% = twice DMSO control signal. activation, % at 9 µM. hit rate 1.7% among 300,000. AID 504408, 2011;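 active means mean replicate activation of at least 50% with a set share of replicates each reaching 50%; inconclusive means only one of those two conditions met; inactive means mean below 50% and too few replicates reaching it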;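 further: 0% = median of the neutral control wells and 100% = twice that signal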
# GPR7 antag: GPR7 receptor antagonists, primary screen, cell-based, fluorescence, single concentration; AID 1861, 2009; GPR7-expressing cells, fluorescence antagonist assay; hit rate 1.1% among 290,000; Neuropeptides B/W receptor type 1 (Homo sapiens), P48145; inhibition, % at 4.4 µM; in the data active means inhibition above about 16%, passing the limit was not always enough;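 further: cells stimulated with the agonist NPW; 0% = agonist with vehicle and 100% = vehicle without agonist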
# Target sequence (P48145 whole entry, looked up): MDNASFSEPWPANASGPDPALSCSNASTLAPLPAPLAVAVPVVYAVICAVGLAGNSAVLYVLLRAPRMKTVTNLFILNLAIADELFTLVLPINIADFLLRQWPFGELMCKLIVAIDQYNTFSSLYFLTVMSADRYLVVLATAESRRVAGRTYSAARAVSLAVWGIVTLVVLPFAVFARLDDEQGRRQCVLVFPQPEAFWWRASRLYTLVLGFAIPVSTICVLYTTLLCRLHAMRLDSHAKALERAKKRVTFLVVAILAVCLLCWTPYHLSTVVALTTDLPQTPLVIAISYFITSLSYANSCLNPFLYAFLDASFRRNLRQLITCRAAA
# * = called active by the depositor; ? = inconclusive; nt = no result shown.
SMILES,T cruzi inh,Jurkat NFkB inh,HSF1 inhib,697 NFkB inh,HSF-1 act,GPR7 antag
COCc1cc(=O)c2ccccc2o1,nt,4.1,nt,14.7,nt,nt
Cc1ccc(NC(=O)Cn2c([N+](=O)[O-])cnc2C)cc1,-8.7,-3.0,1.6,3.6,-17.0,-7.9
O=[N+]([O-])c1cccnc1NCCNc1ncc(C(F)(F)F)cc1Cl,0.1,-77.8,61.8,-105.0,84.7*,-9.1
Cc1ccc(C2NNC(=O)C2NC(=O)c2ccccc2)cc1 (stereo not drawn),11.9,-43.8,35.3,-40.5,64.8*,-3.7
Cc1cccc(-n2ncc3c(NCc4ccc5c(c4)OCO5)ncnc32)c1,3.3,-33.2,-7.6,-20.3,-4.6,0.8
CCOC(=O)C1CCN(Cc2ccc(OC)c(C)c2OC)CC1,5.0,-9.0,-11.2,-0.1,-0.6,-2.8
CCc1ccccc1NC(=O)c1cccc(NC(=O)/C=C/c2ccco2)c1,-81.2,9.0,9.4,-81.4,31.0,8.1
[O-][n+]1ccccc1SC/C=C/c1ccccc1,-33.0,-24.2,22.5,-3.1,53.0*,-8.3
O=C(CN(C(=O)c1csnn1)c1ccc(F)c(Cl)c1)NC1CCCC1,-3.7,6.5,-5.3,1.6,11.7,3.1
Cc1cc(-c2nnc(SCC(=O)Nc3ccccc3C(F)(F)F)o2)c(C)n1-c1ccccc1,13.3,1.8,-56.0*,-20.6,-59.4,4.8
CCOc1ccc(NC(=O)CN(C)C(=O)C2CC(=O)N(c3ccc4c(c3)OCCO4)C2)cc1OCC (stereo not drawn),-13.1,0.2,-3.8,5.2,-2.4,nt
Cc1sc2ncn(CC(=O)N3CCCCC3)c(=O)c2c1C,-19.8,10.8,3.6,3.2,-3.6,-8.9
CCc1nn2cc(-c3ccccc3)nc2s1,1.3,-21.2,-18.0,-164.9,-12.7,1.3
Cc1ccc(CNc2ccc(N3CCN(C)CC3=O)cc2)cc1,nt,-7.6,nt,-12.6,nt,nt
CCOc1ccccc1-c1nc(-c2ccc(C)nc2OC)no1,-13.4,-69.7,22.6,-91.1,62.1*,-8.9
CN1CCN(C(=O)/C(=C/c2cccnc2)NC(=O)c2cccc(Br)c2)CC1,-7.0,2.9,41.6,2.8,72.1*,-0.4
COc1cccc(NC(=O)CSc2nc3n[nH]c(C)c3c(=N)n2-c2cccc(OC)c2)c1,30.3,3.5,7.2,1.7,17.6,8.4
Cc1ccc(NCc2nc3ccccc3n2C)c(C)c1,-10.4,-130.4,32.7,-240.9,63.6*,-3.5
COc1ccc(NC(=O)CC2C(=O)N(CCc3ccccc3)C(=S)N2Cc2cccnc2)cc1 (stereo not drawn),63.1*,-3.5,25.0,6.0,48.9,8.9
O=C(/C=C/c1ccccc1)NC(=S)Nc1ccc(CN2CCOCC2)cc1,-8.4,-12.8,38.3,-9.7,73.0*,-4.9
CC(C)[C@@H](C(=O)NC1CCN(Cc2ccccc2)CC1)N1C(=O)N2CCc3c([nH]c4ccccc34)[C@@]2(C)C1=O,?,23.7,0.0,15.3,-3.4,5.7
CC(C)[C@H](NS(=O)(=O)c1ccccc1F)C(=O)NC1CCCCC1,nt,-3.5,nt,-2.9,nt,nt
CN1CCc2nc(SCC(=O)Nc3cccc(F)c3)c(C#N)c(-c3cccs3)c2C1,54.5*,-10.4,33.0,-8.3,38.3,-3.4
Cc1ccccc1COC(=O)c1cc([N+](=O)[O-])ccc1N1CCOCC1,26.4,34.9,1.3,0.7,-7.8,3.6
Cc1cccc(-c2cc3nc(C)cc(C)n3n2)c1,-0.6,-84.2,33.3,-127.4,60.1*,-7.0
SMILES,T cruzi inh,Jurkat NFkB inh,HSF1 inhib,697 NFkB inh,HSF-1 act,GPR7 antag
CN1CCc2nc(SCC(=O)Nc3ccc(OC(F)(F)F)cc3)c(C#N)c(-c3cccs3)c2C1,43.9,2.8,13.0,-8.3,46.1,10.5
O=C(Nc1cccc2nsnc12)c1ccc(-c2ccc(Br)cc2)o1,25.7,-23.9,11.5,-42.4,25.4,-6.7
CC(=O)/C(=N\Nc1ccc(Cl)cc1)Sc1nnc(-c2ccccc2)n1-c1ccccc1,14.8,5.1,-55.2*,-5.4,-62.4,-12.9
O=C(N/N=C/c1cccnc1)c1ccc2c(c1)OCO2,-6.1,-38.2,-59.3*,-7.2,-66.6,-1.1
COc1ccc2c(c1)sc1nc(-c3ccccc3)cn12,4.6,40.9,-67.6*,-101.0,-72.2,5.2
N#C/C(=C/c1ccc(N2CCCCCC2)o1)c1ccc(F)cc1,58.1*,24.2,93.2,-34.1,114.5*,11.5
COc1ccc(-c2nn(-c3ccccc3)cc2CNC(=O)c2cccc([N+](=O)[O-])c2)cc1,66.4*,6.0,nt,-7.1,nt,-3.6
O=C(CCl)Nc1cc(SCC(O)CO)cc([N+](=O)[O-])c1 (stereo not drawn),46.0,nt,-71.1*,nt,-73.5,3.8
Cc1ccc(C)c(Sc2ccc(NC(=O)CCl)cc2)c1,40.1,22.9,31.7,-131.7,74.6*,12.0
Cc1ccc(C)c(Cc2c(C)nc3c(C(=O)NCc4ccc5c(c4)OCO5)cnn3c2C)c1,67.7*,5.1,13.5,11.3,12.7,-0.9
CCN(CC)CCNc1cc(C)nc2c1C(=O)C(=O)C=C2N1CCCCC1,60.4*,13.7,-7.8,-8.4,-1.6,-7.4
O=C(Nc1ccc(N2CCN(C(=O)c3ccccc3)CC2)cc1)c1ccc([N+](=O)[O-])o1,44.6,nt,88.9,nt,111.3*,5.0
COc1ccc(CCNC(=O)Cn2c(=O)[nH]c3ccsc3c2=O)cc1OC,-3.0,8.4,-0.9,24.1,7.4,-10.3
O=S(=O)(Nc1cccnc1)c1cccc(C(F)(F)F)c1,-9.1,-2.0,-0.7,6.2,2.4,-12.5
Cc1ccc(-c2nc(-c3ccncc3)no2)cc1,-16.0,nt,10.7,nt,44.2,-9.0
O=C1CN(C(=O)c2ccc(Br)o2)C(c2ccc(F)cc2)c2cc(Cl)ccc2N1 (stereo not drawn),22.4,-10.0,29.4,-24.2,54.7*,-5.2
O=C1c2ccccc2C(=O)N1CCOc1ccccc1Cl,8.2,10.8,30.6,-130.7,71.1*,-3.4
Cc1ccc2sc(N(CCCN(C)C)C(=O)c3ccc(S(=O)(=O)N(C)C)cc3)nc2c1C,37.9,0.1,0.7,-5.8,0.3,2.1
O=c1c2c3c(sc2n(CCN2CCCCC2)c(=O)n1Cc1ccco1)CCCCC3,62.8*,15.3,3.3,-2.0,6.6,-19.3
CC1CCN(S(=O)(=O)c2ccc(NC(=O)c3ccco3)cc2)CC1,-12.3,15.3,-0.9,9.7,0.5,-7.3
CC(NS(=O)(=O)c1ccc(OCC(=O)Nc2cccc([N+](=O)[O-])c2)cc1)c1ccccc1 (stereo not drawn),nt,nt,nt,nt,nt,2.3

# Assay outcomes from PubChem BioAssay.
